{"data": "Measured values collected from several papers", "CDK6 with cyclin D3": "Cyclin-dependent kinase 6, with cyclin D3 (CDK6, Homo sapiens, UniProt Q00534)", "CDK6": "Cyclin-dependent kinase 6 (CDK6, Homo sapiens, UniProt Q00534)", "CDK6 with cyclin D1": "Cyclin-dependent kinase 6, with cyclin D1 (CDK6, Homo sapiens, UniProt Q00534)", "note": "Each line is one published result; the experiments were not run side by side."}
{"SMILES": "Cc1ccc(C(=O)NCc2ccsc2)cc1C#Cc1cn(C(C)C)c2ncnc(N)c12", "target": "CDK6 with cyclin D3", "test": "enzyme activity, inhibitor", "conditions": "1 µM", "measurement": "activity vs control", "result": "101%"}
{"SMILES": "CC(C)(C)c1nc2c(s1)c1nc(N)ncc1c1ccc(NS(=O)(=O)c3c(F)cccc3F)c(F)c12", "target": "CDK6 with cyclin D3", "test": "enzyme activity, inhibitor, radiometric", "conditions": "1 µM", "measurement": "remaining activity", "result": "97%"}
{"SMILES": "Cn1cnc(Br)c1C1=CN(c2ncnc3[nH]cnc23)CCS1", "target": "CDK6", "test": "enzyme activity, inhibitor, radiometric", "conditions": "50 nM", "measurement": "inhibition", "result": "22%"}
{"SMILES": "Nc1nc(Nc2ccc(S(N)(=O)=O)cc2)sc1C(=O)c1ccccc1[N+](=O)[O-]", "target": "CDK6", "test": "enzyme activity, inhibitor", "conditions": "0.1 µM", "measurement": "inhibition", "result": "85%"}
{"SMILES": "Cc1cc(NC(=O)c2cccc3cc(-c4cccc5[nH]nc(N)c45)ccc23)ccc1F", "target": "CDK6 with cyclin D3", "test": "enzyme activity, inhibitor", "conditions": "0.1 µM", "measurement": "activity vs control", "result": "94%"}
{"SMILES": "O=C1Nc2ccc(Cl)cc2C1=Cc1cc(Cl)c(O)c(Cl)c1", "target": "CDK6 with cyclin D3", "test": "cell-free assay", "conditions": "0.5 µM", "measurement": "remaining signal", "result": "94.1%"}
{"SMILES": "Cc1ccc(Nc2nccc(N(C)c3ccc4c(C)n(C)nc4c3)n2)cc1S(N)(=O)=O", "target": "CDK6 with cyclin D3", "test": "enzyme activity, inhibitor", "conditions": "0.3 µM", "measurement": "inhibition", "result": "-7%"}
{"SMILES": "O=C(Nc1cnn(-c2csc(C(=O)NC3COC3)c2)c1)Nc1c(F)cccc1Cl", "target": "CDK6 with cyclin D3", "test": "enzyme activity, inhibitor", "conditions": "5 µM", "measurement": "remaining activity", "result": "92.6%"}
{"SMILES": "CC(C)(O)[C@H]1CC[C@H](Nc2ccc3ncc(-c4cccc(C(F)(F)F)c4)n3n2)CC1", "target": "CDK6 with cyclin D3", "test": "enzyme activity, inhibitor", "conditions": "1 µM", "measurement": "remaining activity", "result": "96.4%"}
{"SMILES": "O=C(Nc1cnn(-c2csc(C(=O)NC3COC3)c2)c1)Nc1ccccc1Cl", "target": "CDK6 with cyclin D3", "test": "enzyme activity, inhibitor", "conditions": "5 µM", "measurement": "remaining activity", "result": "114%"}
{"SMILES": "CNC(=O)c1cc(Oc2ccc(NC(=O)Nc3ccc(Cl)c(C(F)(F)F)c3)cc2)ccn1", "target": "CDK6 with cyclin D3", "test": "enzyme activity, inhibitor", "conditions": "10 µM", "measurement": "inhibition", "result": "-5%"}
{"SMILES": "CC(C)(C)c1nc(-c2cccc(NS(=O)(=O)c3c(F)cccc3F)c2F)c(-c2ccnc(N)n2)s1", "target": "CDK6 with cyclin D1", "test": "enzyme activity, inhibitor, radiometric", "conditions": "1 µM", "measurement": "remaining activity", "result": "104%"}
{"SMILES": "N#CCCc1ccc2c(c1)-c1[nH]c3ccc([N+](=O)[O-])cc3c1CC(=O)N2", "target": "CDK6 with cyclin D1", "test": "cell-free assay", "conditions": "0.5 µM", "measurement": "remaining signal", "result": "6.79%"}
{"SMILES": "CCN(CC)CCNC(=O)c1c(C)[nH]c(/C=C2\\C(=O)Nc3ccc(F)cc32)c1C", "target": "CDK6 with cyclin D3", "test": "enzyme activity, inhibitor", "conditions": "10 µM", "measurement": "inhibition", "result": "73%"}
{"SMILES": "O=C1NC(=O)c2cc(Nc3ccc(F)cc3)c(Nc3ccc(F)cc3)cc21", "target": "CDK6 with cyclin D3", "test": "cell-free assay", "conditions": "0.5 µM", "measurement": "remaining signal", "result": "89.9%"}
{"SMILES": "CCN(CC)c1ccc(C2=NNC(=O)CC2C)cc1[N+](=O)[O-] (centres unmarked)", "target": "CDK6 with cyclin D3", "test": "enzyme activity, inhibitor", "conditions": "10 µM", "measurement": "remaining activity", "result": "90%"}
{"SMILES": "CC(C)c1ccc(NC(=O)c2cccs2)c(-c2nc3ccccc3[nH]c2=O)c1", "target": "CDK6 with cyclin D3", "test": "enzyme activity, inhibitor", "conditions": "1 µM", "measurement": "activity vs control", "result": "114%"}
